Laboratory results published in ChEMBL document CHEMBL1955832, “Facile synthesis, characterization and pharmacological activities of 3,6-disubstituted 1,2,4-triazolo[3,4-b][1,3,4]thiadiazoles and 5,6-dihydro-3,6-disubstituted-1,2,4-triazolo[3,4-b][1,3,4]thiadiazoles” (2012).
Values after ≈ are worked out from the molar mass of the structure shown. Active and inactive are the calls of the source. The rule behind the calls is not given here.

Columns and labels:
Aspergillus fumigatus [1] = test: Antifungal activity against Aspergillus fumigatus NCIM 902 by serial plate dilution method; assay type: functional
Pseudomonas aeruginosa [2] = test: Antibacterial activity against Pseudomonas aeruginosa ATTC 27853 after 16 to 18 hrs by serial dilution method; assay type: functional
In short: (§1)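 Serial drug dilutions in Mueller-Hinton broth adjusted to pH 5.0 with phosphate buffer, inoculated with standardized bacterial suspension, incubated 16–18 h at 37 °C; MIC taken as lowest concentration without conspicuous growth.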

Staphylococcus aureus [3] = test: Antibacterial activity against Staphylococcus aureus ATTC 25923 at MIC after 3 to 4 days by disc diffusion method; assay type: functional
In short: (§2)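 Agar well diffusion: seeded agar plates dried 1 h at 37 °C, wells punched and filled with test compound at MIC level in DMSO; DMSO solvent control. Plates in triplicate, kept at 37 °C for 3–4 days; zone of inhibition read.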

Escherichia coli [4] = test: Antibacterial activity against Escherichia coli ATTC 25922 at MIC after 3 to 4 days by disc diffusion method; assay type: functional; in short: as §2
[5] = test system: Radical scavenging activity; test: Antioxidant activity of the compound assessed as DPPH radical scavenging activity at 200 ug/ml after 20 mins; assay type: functional
In short: (§3)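 Compound dissolved in methylene dichloride at the stated concentration, mixed with 4 mL 0.1 mM methanolic DPPH, held 20 min at ambient temperature; absorbance read at 517 nm. Scavenging % = (A_DPPH − A_test)/A_DPPH × 100. Triplicate; ascorbic acid positive control.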

Escherichia coli [6] = test: Antibacterial activity against Escherichia coli ATTC 25922 after 16 to 18 hrs by serial dilution method; assay type: functional; in short: as §1
Aspergillus flavus [7] = test: Antifungal activity against Aspergillus flavus NCIM 524 by serial plate dilution method; assay type: functional
[8] = test system: Trichophyton mentagrophytes; test: Antifungal activity against recultured Trichophyton mentagrophytes by serial plate dilution method; assay type: functional
[9] = test system: Trichophyton mentagrophytes; test: Antifungal activity against recultured Trichophyton mentagrophytes at MIC after 3 to 4 days; assay type: functional
Talaromyces marneffei [10] = test: Antifungal activity against recultured Penicillium marneffei by serial plate dilution method; assay type: functional
Pseudomonas aeruginosa [11] = test: Antibacterial activity against Pseudomonas aeruginosa ATTC 27853 at MIC after 3 to 4 days by disc diffusion method; assay type: functional; in short: as §2
Mus musculus [12] = test: Analgesic activity Wistar albino mouse assessed as tail withdrawal latency time at 100 mg/kg, po administered by intragastric tube after 120 mins (reference value: 1.363 +/- 0.1297 sec); assay type: functional
[13] = test system: Radical scavenging activity; test: Antioxidant activity of the compound assessed as DPPH radical scavenging activity at 400 ug/ml after 20 mins; assay type: functional; in short: as §3
Klebsiella pneumoniae [14] = test: Antibacterial activity against recultured Klebsiella pneumoniae at MIC after 3 to 4 days by disc diffusion method; assay type: functional; in short: as §2
[15] = test system: Radical scavenging activity; test: Antioxidant activity of the compound assessed as DPPH radical scavenging activity at 800 ug/ml after 20 mins; assay type: functional; in short: as §3
Rattus norvegicus = test: Antiinflammatory activity rat assessed as reduction of carrageenan-induced paw oedema at 100 mg/kg, po administered 30 mins before carrageenan challenge measured after 60 to 180 mins; assay type: functional, organism-based; parameters: dose 100 mg/kg
In short: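 Rats randomly assigned, 100 mg/kg orally as suspension in 1% carboxymethyl cellulose, 30 min before carrageenan injected into right hind paw. Paw thickness measured with vernier callipers at 60, 120 and 180 min. Diclofenac reference; mean ± SEM, n = 6, vs vehicle control.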

Aspergillus flavus [16] = test: Antifungal activity against Aspergillus flavus NCIM 524 at MIC after 3 to 4 days; assay type: functional
Aspergillus fumigatus [17] = test: Antifungal activity against Aspergillus fumigatus NCIM 902 at MIC after 3 to 4 days; assay type: functional
Mus musculus [18] = test: Analgesic activity Wistar albino mouse assessed as tail withdrawal latency time at 100 mg/kg, po administered by intragastric tube after 180 mins (reference value: 1.363 +/- 0.1297 sec); assay type: functional
Staphylococcus aureus [19] = test: Antibacterial activity against Staphylococcus aureus ATTC 25923 after 16 to 18 hrs by serial dilution method; assay type: functional; in short: as §1
Klebsiella pneumoniae [20] = test: Antibacterial activity against recultured Klebsiella pneumoniae after 16 to 18 hrs by serial dilution method; assay type: functional; in short: as §1
Mus musculus [21] = test: Analgesic activity Wistar albino mouse assessed as tail withdrawal latency time at 100 mg/kg, po administered by intragastric tube after 60 mins (reference value: 1.363 +/- 0.1297 sec); assay type: functional
Talaromyces marneffei [22] = test: Antifungal activity against recultured Penicillium marneffei at MIC after 3 to 4 days; assay type: functional

| SMILES | MIC (Aspergillus fumigatus [1]) | MIC (Pseudomonas aeruginosa [2]) | MIC (Escherichia coli [6]) | MIC (Aspergillus flavus [7]) | MIC [8] | MIC (Talaromyces marneffei [10]) | MIC (Staphylococcus aureus [19]) | diameter of the inhibition zone (DIZ) (Staphylococcus aureus [3]) | diameter of the inhibition zone (DIZ) (Escherichia coli [4]) | inhibition [5] | diameter of the inhibition zone (DIZ) [9] | diameter of the inhibition zone (DIZ) (Pseudomonas aeruginosa [11]) | Time (Mus musculus [12]) | inhibition [13] | diameter of the inhibition zone (DIZ) (Klebsiella pneumoniae [14]) | inhibition [15] | Activity (Rattus norvegicus) | diameter of the inhibition zone (DIZ) (Aspergillus flavus [16]) | diameter of the inhibition zone (DIZ) (Aspergillus fumigatus [17]) | Time (Mus musculus [18]) | further results |
| --- | --- | --- | --- | --- | --- | --- | --- | --- | --- | --- | --- | --- | --- | --- | --- | --- | --- | --- | --- | --- | --- |
| COc1ccc(Br)c(-c2n[nH]c(=S)n2N)c1 | 20.8 µM (≈ 6.25 µg/mL) | 41.5 µM (≈ 12.5 µg/mL) | 20.8 µM (≈ 6.25 µg/mL) | 20.8 µM (≈ 6.25 µg/mL) | 20.8 µM (≈ 6.25 µg/mL) | 20.8 µM (≈ 6.25 µg/mL) | 41.5 µM (≈ 12.5 µg/mL) | 11 mm | 16 mm | 52.7% | 16 mm | 11 mm | 3.388 s | 56.8% | 16 mm | 67.5% | Active | 16 mm | 16 mm | 2.338 s | MIC (Klebsiella pneumoniae [20]): 20.8 µM (≈ 6.25 µg/mL); Time (Mus musculus [21]): 3.463 s; diameter of the inhibition zone (DIZ) (Talaromyces marneffei [22]): 16 mm |
| O=C1O[C@H]([C@@H](O)CO)C(O)=C1O | – | – | – | – | – | – | – | – | – | 87.6% | – | – | – | 95% | – | 96% | – | – | – | – | – |
| COc1ccc(C2Nn3c(nnc3-c3cc(OC)ccc3Br)S2)c(OC)c1 (stereo not given) | 27.8 µM (≈ 12.5 µg/mL) | 13.9 µM (≈ 6.25 µg/mL) | 13.9 µM (≈ 6.25 µg/mL) | 27.8 µM (≈ 12.5 µg/mL) | 27.8 µM (≈ 12.5 µg/mL) | 13.9 µM (≈ 6.25 µg/mL) | 27.8 µM (≈ 12.5 µg/mL) | 11 mm | 16 mm | – | 11 mm | 16 mm | 2.642 s | – | 16 mm | – | Active | 11 mm | 11 mm | 2.492 s | MIC (Klebsiella pneumoniae [20]): 13.9 µM (≈ 6.25 µg/mL); Time (Mus musculus [21]): 2.39 s; diameter of the inhibition zone (DIZ) (Talaromyces marneffei [22]): 16 mm |

Continued by falling MIC (Aspergillus fumigatus [1]), values first:

| MIC (Aspergillus fumigatus [1]) | MIC (Pseudomonas aeruginosa [2]) | MIC (Escherichia coli [6]) | MIC (Aspergillus flavus [7]) | MIC [8] | MIC (Talaromyces marneffei [10]) | MIC (Staphylococcus aureus [19]) | SMILES | diameter of the inhibition zone (DIZ) (Staphylococcus aureus [3]) | diameter of the inhibition zone (DIZ) (Escherichia coli [4]) | inhibition [5] | diameter of the inhibition zone (DIZ) [9] | diameter of the inhibition zone (DIZ) (Pseudomonas aeruginosa [11]) | Time (Mus musculus [12]) | inhibition [13] | diameter of the inhibition zone (DIZ) (Klebsiella pneumoniae [14]) | inhibition [15] | Activity (Rattus norvegicus) | diameter of the inhibition zone (DIZ) (Aspergillus flavus [16]) | diameter of the inhibition zone (DIZ) (Aspergillus fumigatus [17]) | Time (Mus musculus [18]) | further results |
| --- | --- | --- | --- | --- | --- | --- | --- | --- | --- | --- | --- | --- | --- | --- | --- | --- | --- | --- | --- | --- | --- |
| 14.9 µM (≈ 6.25 µg/mL) | 29.8 µM (≈ 12.5 µg/mL) | 29.8 µM (≈ 12.5 µg/mL) | 29.8 µM (≈ 12.5 µg/mL) | 29.8 µM (≈ 12.5 µg/mL) | 14.9 µM (≈ 6.25 µg/mL) | 29.8 µM (≈ 12.5 µg/mL) | COc1ccc(C2Nn3c(nnc3-c3cc(OC)ccc3Br)S2)cc1 (stereo not given) | 11 mm | 11 mm | 40.6% | 11 mm | 11 mm | 3.334 s | 65.9% | 11 mm | 77.9% | Active | 11 mm | 16 mm | 2.841 s | MIC (Klebsiella pneumoniae [20]): 29.8 µM (≈ 12.5 µg/mL); Time (Mus musculus [21]): 3.468 s; diameter of the inhibition zone (DIZ) (Talaromyces marneffei [22]): 16 mm |
| 14.8 µM (≈ 6.25 µg/mL) | 29.5 µM (≈ 12.5 µg/mL) | 29.5 µM (≈ 12.5 µg/mL) | 14.8 µM (≈ 6.25 µg/mL) | 29.5 µM (≈ 12.5 µg/mL) | 29.5 µM (≈ 12.5 µg/mL) | 14.8 µM (≈ 6.25 µg/mL) | COc1ccc(Br)c(-c2nnc3n2NC(c2ccccc2Cl)S3)c1 (stereo not given) | 16 mm | 11 mm | 48% | 11 mm | 11 mm | 3.25 s | 51.8% | 11 mm | 62.7% | Active | 16 mm | 16 mm | 2.938 s | MIC (Klebsiella pneumoniae [20]): 29.5 µM (≈ 12.5 µg/mL); Time (Mus musculus [21]): 3.6 s; diameter of the inhibition zone (DIZ) (Talaromyces marneffei [22]): 11 mm |
| 13.7 µM (≈ 6.25 µg/mL) | 13.7 µM (≈ 6.25 µg/mL) | 13.7 µM (≈ 6.25 µg/mL) | 27.4 µM (≈ 12.5 µg/mL) | 13.7 µM (≈ 6.25 µg/mL) | 13.7 µM (≈ 6.25 µg/mL) | 27.4 µM (≈ 12.5 µg/mL) | COc1ccc(Br)c(-c2nnc3sc(-c4cc(Cl)cc(Cl)c4)nn23)c1 | 11 mm | 16 mm | 49.8% | 16 mm | 16 mm | 3.075 s | 54.3% | 16 mm | 66.8% | Active | 11 mm | 16 mm | 2.388 s | MIC (Klebsiella pneumoniae [20]): 13.7 µM (≈ 6.25 µg/mL); Time (Mus musculus [21]): 3.421 s; diameter of the inhibition zone (DIZ) (Talaromyces marneffei [22]): 16 mm |
